From BindingDB's records for doi:10.1016/j.bmcl.2009.03.011 (Cytrx, 2009) come the findings set out here.

The target of the experiment is T1, Heat shock factor protein 1 (Homo sapiens, UniProt Q00613).
T1 sequence (Q00613 whole entry): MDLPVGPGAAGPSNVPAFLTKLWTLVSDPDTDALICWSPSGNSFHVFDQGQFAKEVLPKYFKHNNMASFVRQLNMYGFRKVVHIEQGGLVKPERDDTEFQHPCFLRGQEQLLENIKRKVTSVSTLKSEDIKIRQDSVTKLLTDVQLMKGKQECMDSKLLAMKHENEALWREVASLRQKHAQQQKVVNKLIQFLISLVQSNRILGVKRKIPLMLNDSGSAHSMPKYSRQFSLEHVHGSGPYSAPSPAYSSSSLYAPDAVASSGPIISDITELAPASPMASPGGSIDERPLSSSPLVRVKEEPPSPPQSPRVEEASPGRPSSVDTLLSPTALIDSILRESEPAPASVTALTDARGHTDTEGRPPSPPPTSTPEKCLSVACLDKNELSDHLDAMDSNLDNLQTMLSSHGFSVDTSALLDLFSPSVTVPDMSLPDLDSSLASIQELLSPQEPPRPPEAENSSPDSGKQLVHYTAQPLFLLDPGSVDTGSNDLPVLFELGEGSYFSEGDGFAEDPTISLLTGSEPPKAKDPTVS
Kind of experiment: Transcriptional activation of HSF1 in heat shock stress-induced human HeLa cells assessed as granule formation treated 1 hr before heat shock challenge measured after 2 hrs by immunocytochemical staining. The gist of the method: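 HeLa cells given compound 1 h, then heat shock at 41 °C for 2 h without recovery; HSF1 immunocytochemical staining, quantified by high-content imaging. Range 0.3–80 µM, twofold dilution, 200-fold overall.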

The EC50 is the concentration that produces a half-maximal response. As to `OC(CO/N=C(\Cl)c1nc2c(F)cccc2o1)CN1CCCCC1` (configuration not stated) [4-fluoro-N-(2-hydroxy-3-(piperidin-1-yl)propoxy)benzo[d]oxazole-2-carbimidoyl chloride], the EC50 came out at 20.2 µM.
In the case of `CCS(=O)(=O)c1ccc2oc(/C(Cl)=N/OCC(O)CN3CCCCC3)nc2c1` (configuration not stated) [5-(ethylsulfonyl)-N-(2-hydroxy-3-(piperidin-1-yl)propoxy)benzo[d]oxazole-2-carbimidoyl chloride], the EC50 is 42.9 µM.
`OC(CO/N=C(\Cl)c1nc2cc(Cl)ccc2o1)CN1CCCCC1` (configuration not stated) [5-chloro-N-(2-hydroxy-3-(piperidin-1-yl)propoxy)benzo[d]oxazole-2-carbimidoyl chloride]: the EC50 was found to be 20.9 µM.
For the compound `OC(CO/N=C(\Cl)c1nc2cc(F)ccc2o1)CN1CCCCC1` (configuration not stated) [5-fluoro-N-(2-hydroxy-3-(piperidin-1-yl)propoxy)benzo[d]oxazole-2-carbimidoyl chloride], the EC50 was determined as 51.3 µM.
Consider `CN(C)S(=O)(=O)c1ccc2nc(/C(Cl)=N/OCC(O)CN3CCCCC3)oc2c1` (configuration not stated) [6-(N,N-dimethylsulfamoyl)-N-(2-hydroxy-3-(piperidin-1-yl)propoxy)benzo[d]oxazole-2-carbimidoyl chloride], for which the EC50 stood at 41.6 µM.
To `OC(CO/N=C(\Cl)c1nc2ccc(Cl)cc2o1)CN1CCCCC1` (configuration not stated) [6-chloro-N-(2-hydroxy-3-(piperidin-1-yl)propoxy)benzo[d]oxazole-2-carbimidoyl chloride] belongs 22.9 µM; to `OC(CO/N=C(\Cl)c1nc2ccc(F)cc2o1)CN1CCCCC1` (configuration not stated) [6-fluoro-N-(2-hydroxy-3-(piperidin-1-yl)propoxy)benzo[d]oxazole-2-carbimidoyl chloride], 29.4 µM; to `OC(CO/N=C(\Cl)c1nc2cccc(F)c2o1)CN1CCCCC1` (configuration not stated) [7-fluoro-N-(2-hydroxy-3-(piperidin-1-yl)propoxy)benzo[d]oxazole-2-carbimidoyl chloride], 18.5 µM.
Turning to `CCCN(C[C@H](O)CO/N=C(\Cl)c1nc2ccccc2o1)C(C)C` [(S)-N-(2-hydroxy-3-(isopropyl(propyl)amino)propoxy)benzo[d]oxazole-2-carbimidoyl chloride], the EC50 is 24.1 µM.
For `CC(C)N(CCO)CC(O)CO/N=C(\Cl)c1nc2ccccc2o1` (configuration not stated) [N-(2-hydroxy-3-((2-hydroxyethyl)(isopropyl)amino)propoxy)benzo[d]oxazole-2-carbimidoyl chloride], the EC50 was determined as 28.7 µM.
`Cc1ccc2oc(/C(Cl)=N/OCC(O)CN3CCCCC3)nc2c1` (configuration not stated) [N-(2-hydroxy-3-(piperidin-1-yl)propoxy)-5-methylbenzo[d]oxazole-2-carbimidoyl chloride]: the EC50 is 41.6 µM.
For the compound `Cc1ccc2nc(/C(Cl)=N/OCC(O)CN3CCCCC3)oc2c1` (configuration not stated) [N-(2-hydroxy-3-(piperidin-1-yl)propoxy)-6-methylbenzo[d]oxazole-2-carbimidoyl chloride], the EC50 came out at 31 µM.
`OC(CO/N=C(\Cl)c1nc2ccccc2o1)CN1CCCCC1` (configuration not stated) [N-(2-hydroxy-3-(piperidin-1-yl)propoxy)benzo[d]oxazole-2-carbimidoyl chloride]: the EC50 was found to be 41.7 µM.
To `OC(CO/N=C(\Cl)c1nc2ccccc2s1)CN1CCCCC1` (configuration not stated) [N-(2-hydroxy-3-(piperidin-1-yl)propoxy)benzo[d]thiazole-2-carbimidoyl chloride] belongs 52.6 µM.
`OC(CO/N=C(\Cl)c1nc2c(ccc3ccccc32)o1)CN1CCCCC1` (configuration not stated) [N-(2-hydroxy-3-(piperidin-1-yl)propoxy)naphtho[1,2-d]oxazole-2-carbimidoyl chloride]: the EC50 is 12.1 µM.
Turning to `OC(CO/N=C(\Cl)c1nc2ccccc2s1)CN1CCCC1` (configuration not stated) [N-(2-hydroxy-3-(pyrrolidin-1-yl)propoxy)benzo[d]thiazole-2-carbimidoyl chloride], the EC50 was determined as 62.8 µM.
The value for `CC1CCCC(C)N1CC(O)CO/N=C(\Cl)c1nc2ccccc2o1` (configuration not stated) [N-(3-(2,6-dimethylpiperidin-1-yl)-2-hydroxypropoxy)benzo[d]oxazole-2-carbimidoyl chloride] was 32.4 µM.
To `CC1CC(C)CN(CC(O)CO/N=C(\Cl)c2nc3ccccc3o2)C1` (configuration not stated) [N-(3-(3,5-dimethylpiperidin-1-yl)-2-hydroxypropoxy)benzo[d]oxazole-2-carbimidoyl chloride] belongs 17.4 µM; to `OC(CO/N=C(\Cl)c1nc2ccccc2o1)CN1CCCC(F)C1` (configuration not stated) [N-(3-(3-fluoropiperidin-1-yl)-2-hydroxypropoxy)benzo[d]oxazole-2-carbimidoyl chloride], 52.6 µM.
Consider `CC(C)N(CCCF)CC(O)CO/N=C(\Cl)c1nc2ccccc2o1` (configuration not stated) [N-(3-((3-fluoropropyl)(isopropyl)amino)-2-hydroxypropoxy)benzo[d]oxazole-2-carbimidoyl chloride], for which the EC50 turned out to be 22.8 µM.
Turning to `CC(C)N(CC(O)CO/N=C(\Cl)c1nc2ccccc2o1)CC1CC1` (configuration not stated) [N-(3-((cyclopropylmethyl)(isopropyl)amino)-2-hydroxypropoxy)benzo[d]oxazole-2-carbimidoyl chloride], the EC50 came to 12.4 µM.
Regarding `CCCCN(CCCC)CC(O)CO/N=C(\Cl)c1nc2ccccc2o1` (configuration not stated) [N-(3-(dibutylamino)-2-hydroxypropoxy)benzo[d]oxazole-2-carbimidoyl chloride], the EC50 was determined as 20.9 µM.
With `CCN(CC)CC(O)CO/N=C(\Cl)c1nc2ccccc2o1` (configuration not stated) [N-(3-(diethylamino)-2-hydroxypropoxy)benzo[d]oxazole-2-carbimidoyl chloride], the EC50 was found to be 27.1 µM.
For the compound `CC(C)N(CC(O)CO/N=C(\Cl)c1nc2ccccc2o1)C(C)C` (configuration not stated) [N-(3-(diisopropylamino)-2-hydroxypropoxy)benzo[d]oxazole-2-carbimidoyl chloride], the EC50 turned out to be 25.5 µM.
On to `CCCN(CCC)CC(O)CO/N=C(\Cl)c1nc2ccccc2o1` (configuration not stated) [N-(3-(dipropylamino)-2-hydroxypropoxy)benzo[d]oxazole-2-carbimidoyl chloride], for which the EC50 amounted to 23.9 µM.
With `CCCN(CC)CC(O)CO/N=C(\Cl)c1nc2ccccc2o1` (configuration not stated) [N-(3-(ethyl(propyl)amino)-2-hydroxypropoxy)benzo[d]oxazole-2-carbimidoyl chloride], the EC50 is 23 µM.
On to `CC(C)N(CC(O)CO/N=C(\Cl)c1nc2ccccc2o1)C(C)(C)C` (configuration not stated) [N-(3-(tert-butyl(isopropyl)amino)-2-hydroxypropoxy)benzo[d]oxazole-2-carbimidoyl chloride], for which the EC50 came out at 16.6 µM.
